Data as given in article PMC7903221 (Bioorganic & medicinal chemistry, 2020).

Tests used:
HCC827 = assay: MTT assay, HCC827; type: cell-based, human; conditions: read-out: IC50 Value HCC827, 72 hours
How it was run: (§1)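 Human NSCLC lines were kept in RPMI 1640 with 10% FBS at 37 °C, 5% CO2, passaged every 2–3 days. Cells were seeded at 5,000–7,000/well depending on line and left 24 h. Test compound in DMSO/water (1 mM stock) was added at final 1, 4, 16 and 32 μM in medium, 6 replicates, for 72 h. MTT was applied for 3–4 h, then medium was replaced by DMSO for 15 min and OD read at 540 nm. IC50 is growth inhibition of 50% versus untreated cells.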

NCI-H1975 = assay: MTT assay, NCI-H1975; type: cell-based, human; conditions: read-out: IC50 Value NCI-H1975, 72 hours
How it was run: as §1

NCI-H460 [1] = assay: MTT assay, NCI-H460; type: cell-based, human; conditions: read-out: IC50 Value NCI-H460, 72 hours
How it was run: as §1

A549 = assay: MTT assay, A549; type: cell-based, human; conditions: read-out: IC50 Value A549, 72 hours
How it was run: as §1

nine NSCLC cell lines = assay: NCI-60 one-dose assay, average over nine NSCLC cell lines; type: cell-based; conditions: Homo sapiens, 48 h, read-out: Growth % Average
How it was run: (§2)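 NCI DTP single-dose screen. Cells were seeded at a density tied to doubling rate and incubated 24 h, then exposed to test compound at 10 μM for 48 h. Growth percentage is relative to the starting cell population: positive means net growth, negative means cell loss. It is given per NSCLC line or as the mean across the nine NSCLC lines.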

[2] = test system: NSCLC cell lines (NCI-H460, NCI-H1975, HCC827, and A549); assay: MTT assay, panel of four NSCLC cell lines; type: cell-based, human
How it was run: as §1

HOP-92 = assay: NCI-60 five-dose assay, HOP-92; type: cell-based, human; conditions: 48 hours, total growth inhibition
A549/ATCC = assay: NCI-60 five-dose assay, A549/ATCC; type: cell-based; conditions: 48 hours, total growth inhibition
EKVX = assay: NCI-60 five-dose assay, EKVX; type: cell-based, human; conditions: 48 hours, total growth inhibition
C57BL/6 mice = assay: Preliminary in vivo toxicity study; conditions: 20 mg/kg IP on days 0, 7, 14 and 29
NCI-H522 [3] = assay: NCI-60 five-dose assay, NCI-H522; type: cell-based, human; conditions: 48 hours, total growth inhibition
NCI-H23 = assay: NCI-60 five-dose assay, NCI-H23; type: cell-based, human; conditions: 48 hours, total growth inhibition
HOP-62 = assay: NCI-60 five-dose assay, HOP-62; type: cell-based, human; conditions: 48 hours, total growth inhibition
NSCLC cell lines = assay: NCI-60 five-dose assay, ranges over NSCLC cell lines; type: cell-based; conditions: Homo sapiens; for GI50: read-out: GI50 values, range over NSCLC cell lines; for CC50: read-out: LC50 values, range over NSCLC cell lines
NCI-H522 [4] = assay: NCI-60 one-dose assay, NCI-H522; type: cell-based; conditions: Homo sapiens, NCI-H522, 48 h, read-out: Growth % NCI-H522
How it was run: as §2

NCI-H460 [5] = assay: NCI-60 one-dose assay, NCI-H460; type: cell-based; conditions: Homo sapiens, NCI-H460, 48 h, read-out: Growth % NCI-H460
How it was run: as §2

NCI-H226 = assay: NCI-60 five-dose assay, NCI-H226; type: cell-based, human; conditions: 48 hours, total growth inhibition
NCI-H322M = assay: NCI-60 five-dose assay, NCI-H322M; type: cell-based, human; conditions: 48 hours, total growth inhibition
NCI-H460 [6] = assay: NCI-60 five-dose assay, NCI-H460; type: cell-based, human; conditions: 48 hours, total growth inhibition

`N.N.[Cl][Pt][Cl]` [Cisplatin, cisplatin] showed an IC50 (HCC827) of 9 µM, an IC50 (NCI-H1975) of 3 µM and an IC50 (NCI-H460 [1]) of 6 µM. The IC50 (A549) was 5 µM.

For `[Br-].[Br-].c1ccc2cc(Cn3cc[n+](Cn4cc[n+](Cc5ccc6ccccc6c5)c4)c3)ccc2c1` [Compound 1, 1-(naphthalen-2-ylmethyl)-3-((3-(naphthalen-2-ylmethyl)-imidazolium-1-yl)methyl)-imidazolium bromide], the activity at 10 µM (nine NSCLC cell lines) was 79.5% and the “IC50 values for three of the four cell lines” value ([2]; MTT, 72 hours, three of the four cell lines tested) was “above the testing concentration”.

`c1ccc2cc(Cn3cc[n+](CCn4cc[n+](Cc5ccc6ccccc6c5)c4)c3)ccc2c1` [Compound 2, 1-(naphthalen-2-ylmethyl)-3-(2-(3-(naphthalen-2-ylmethyl)-imidazolium-1-yl)ethyl)-imidazolium bromide] gave an activity at 10 µM (nine NSCLC cell lines) of 80.9%.

Work on `c1ccc2cc(Cn3cc[n+](CCCn4cc[n+](Cc5ccc6ccccc6c5)c4)c3)ccc2c1` [Compound 3, 1-(naphthalen-2-ylmethyl)-3-(3-(3-(naphthalen-2-ylmethyl)-imidazolium-1-yl)propyl)-imidazolium bromide] yielded an activity at 10 µM (nine NSCLC cell lines) of 72.8%.

In the case of `c1ccc2cc(Cn3cc[n+](CCCCCn4cc[n+](Cc5ccc6ccccc6c5)c4)c3)ccc2c1` [Compound 5, 1-(naphthalen-2-ylmethyl)-3-(5-(3-(naphthalen-2-ylmethyl)-imidazolium-1-yl)pentyl)-imidazolium bromide], the activity at 10 µM (nine NSCLC cell lines) is reported as 53.9%.

With `c1ccc2cc(Cn3cc[n+](CCCCCCn4cc[n+](Cc5ccc6ccccc6c5)c4)c3)ccc2c1` [Compound 6, 1-(naphthalen-2-ylmethyl)-3-(6-(3-(naphthalen-2-ylmethyl)-imidazolium-1-yl)hexyl)-imidazolium bromide] the activity at 10 µM (nine NSCLC cell lines) was 47.3%.

With `c1ccc2cc(Cn3cc[n+](CCCCCCCn4cc[n+](Cc5ccc6ccccc6c5)c4)c3)ccc2c1` [Compound 7, 1-(naphthalen-2-ylmethyl)-3-(7-(3-(naphthalen-2-ylmethyl)-imidazolium-1-yl)heptyl)-imidazolium bromide] the activity at 10 µM (nine NSCLC cell lines) was 30%.

In the case of `[Br-].[Br-].c1ccc2cc(Cn3cc[n+](CCCCCCCCCCn4cc[n+](Cc5ccc6ccccc6c5)c4)c3)ccc2c1` [Compound 10, 1-(naphthalen-2-ylmethyl)-3-(10-(3-(naphthalen-2-ylmethyl)-imidazolium-1-yl)decyl)-imidazolium bromide], the “TGI HOP-92” value (HOP-92) is reported as 2.96 µM, the “TGI A549/ATCC” value (A549/ATCC) is reported as 13.3 µM and the “TGI EKVX” value (EKVX) is reported as 9.07 µM. The tolerability (C57BL/6 mice) was “well tolerated”, the “TGI NCI-H522” value (NCI-H522 [3]) was 1.94 µM and the “TGI NCI-H23” value (NCI-H23) was 3.35 µM. For the same compound, the activity at 10 µM (nine NSCLC cell lines) was 2.47%, the “TGI HOP-62” value (HOP-62) was 7.24 µM and the GI50 (NSCLC cell lines) was 0.396 to 3.55 µM. It also gave a CC50 (NSCLC cell lines) of 15.2 to 58.4 µM and an activity at 10 µM (NCI-H522 [4]) of -72.3%.

With `[Br-].[Br-].c1ccc2cc(Cn3cc[n+](CCCCCCCCCCCCn4cc[n+](Cc5ccc6ccccc6c5)c4)c3)ccc2c1` [Compound 12, 1-(naphthalen-2-ylmethyl)-3-(12-(3-(naphthalen-2-ylmethyl)-imidazolium-1-yl)dodecyl)-imidazolium bromide] the “TGI HOP-92” value (HOP-92) was 1.40 µM, the “TGI A549/ATCC” value (A549/ATCC) was 3.57 µM and the “TGI EKVX” value (EKVX) was 4.20 µM. For the same compound, the activity at 10 µM (NCI-H460 [5]) was -69.9%, the “TGI NCI-H522” value (NCI-H522 [3]) was 1.25 µM and the “TGI NCI-H226” value (NCI-H226) was 5.52 µM. For the same compound, the “TGI NCI-H23” value (NCI-H23) was 2.40 µM, the “TGI NCI-H322M” value (NCI-H322M) was 3.90 µM and the activity at 10 µM (nine NSCLC cell lines) was -60.9%. The “TGI NCI-H460” value (NCI-H460 [6]) was 2.96 µM, the “TGI HOP-62” value (HOP-62) was 2.65 µM and the GI50 (NSCLC cell lines) was 0.47 to 0.984 µM. The CC50 (NSCLC cell lines) was 7.29 to 14.6 µM and the IC50 ([2]; Homo sapiens, 72 h, read-out: IC50 values for three of the four cell lines) was less than 1 µM.
